Measurements: ChEMBL document CHEMBL1795240, “Synthesis and anti-Trypanosoma cruzi activity of β-lapachone analogues” (Eur J Med Chem, 2011)

The compounds below were run on Trypanosoma cruzi (assay: Ratio of Benzidazole IC50 to compound IC50 for bloodstream trypomastigote form of Trypanosoma cruzi Y). Conditions: not given.
Assay type: functional

SMILES	Ratio IC50
Cc1ccc(C2CCC3=C(O2)c2ccccc2C(=O)C3=O)cc1 (centres undefined)	2
O=C1C(=O)c2ccccc2C2=C1C[C@@H]1CC=C[C@@H]1O2	2
O=C1C(=O)c2ccccc2C2=C1CCC(c1ccccc1)O2 (centres undefined)	2

What follows are compounds tested on Trypanosoma cruzi (assay: Antitrypanosomal activity against bloodstream trypomastigote form of Trypanosoma cruzi Y isolated from albino mouse blood after 24 hrs). Conditions: not given.
Assay type: functional, organism-based
How it was run: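 Y-strain bloodstream trypomastigotes taken from infected albino mice at peak parasitaemia, isolated by differential centrifugation, and resuspended at 10^7 cells/mL in DMEM with 10% mouse blood. Compounds were added from DMSO stocks, with final DMSO never above 0.1%.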

SMILES	IC50 [µM]
CC1(c2ccccc2)CCC2=C(O1)c1ccccc1C(=O)C2=O (centres undefined)	123
O=C1C(=O)c2ccccc2C2=C1CCC(c1ccc(Cl)cc1)O2 (centres undefined)	20.2
Cc1ccc(C2CCC3=C(O2)c2ccccc2C(=O)C3=O)cc1 (centres undefined)	51.4
COc1ccc(C2CCC3=C(O2)c2ccccc2C(=O)C3=O)cc1 (centres undefined)	121
O=C1C(=O)c2ccccc2C2=C1CCC(c1ccc(F)cc1)O2 (centres undefined)	97.6
CCOc1ccc(C2CCC3=C(O2)c2ccccc2C(=O)C3=O)cc1 (centres undefined)	132
Cc1ccc(C2CCC3=C(O2)c2ccccc2C(=O)C3=O)c(C)c1 (centres undefined)	688
Cc1ccc(C2CC(c3ccc([N+](=O)[O-])cc3)C3=C(O2)c2ccccc2C(=O)C3=O)cc1 (centres undefined)	> 4000
Cc1ccc(C2CC(c3ccccc3)C3=C(O2)c2ccccc2C(=O)C3=O)cc1 (centres undefined)	849
Cc1ccc(C2CC(c3cccs3)C3=C(O2)c2ccccc2C(=O)C3=O)cc1 (centres undefined)	1860
O=C1C(=O)c2ccccc2C2=C1C[C@@H]1CC=C[C@@H]1O2	62.6
O=C1C(=O)c2ccccc2C2=C1C[C@@H]1CCC=C[C@@H]1O2	161
O=C1C(=O)c2ccccc2C2=C1C[C@@H]1CCCO[C@@H]1O2	35.4
CCOC1CC[C@H]2CC3=C(O[C@H]2O1)c1ccccc1C(=O)C3=O (some centres undefined)	331
COC1CC[C@H]2CC3=C(O[C@H]2O1)c1ccccc1C(=O)C3=O (some centres undefined)	880
CC1(C)CCc2c(c3ccccc3c3nc(-c4ccc5c(c4)OCO5)oc23)O1	25
CC1(C)CCc2c(c3ccccc3c3nc(-c4c[nH]c5ccccc45)[nH]c23)O1	20
CC1(C)CCC2=C(O1)c1ccccc1C1(CO1)C2=O (centres undefined)	1.3
CC1(C)OC2=C(C(=O)C(=O)c3ccccc32)C1Nc1ccccc1 (centres undefined)	86.3
O=C1C(=O)c2ccccc2C2=C1CCC(c1ccccc1)O2 (centres undefined)	56

Same assay, conditions: read-out: ED50 (the source's name)

SMILES	EC50 [µM]
CC1(C)CCc2c(c3ccccc3c3nc4cc(Nc5ccccc5)/c(=N/c5ccccc5)cc-4n(-c4ccccc4)c23)O1	61.3
